Published values gathered from unrelated publications.
Compare with care: the assays were run in different laboratories.
Effect on: DPPH scavenging

Cc1ccc(N(O)N=Nc2ccc(S(=O)(=O)Nc3cc(C)on3)cc2)cc1 — inhibition (absorbance; 240 µg/mL): 29.7%
O=C1O[C@H]([C@@H](O)CO)C(O)=C1O — inhibition (absorbance; 120 µM): 59%
Cc1ccc(C(C)C)cc1NC(=O)COC(=O)c1cccc(O)c1 — inhibition (100 µg/mL): 25.2%
O=C1O[C@H]([C@@H](O)CO)C(O)=C1O — inhibition (25 µg/mL): 57.2%
Cc1cc(NS(=O)(=O)c2ccc(N=NN(O)c3ccccc3)cc2)no1 — inhibition (absorbance; 20 µg/mL): 21.8%
COc1cc(C=Cc2cc(-c3ccccc3)nc(O)n2)ccc1O — inhibition (100 µg/mL): 73.6%
Cc1ccc(N(O)N=Nc2ccc(S(=O)(=O)Nc3onc(C)c3C)cc2)cc1 — inhibition (absorbance; 300 µg/mL): 32.6%
COc1cc(C=Cc2cc(-c3ccc(N(C)C)cc3)nc(O)n2)ccc1O — inhibition (25 µg/mL): 46.6%
CCN(O)N=Nc1ccc(S(=O)(=O)Nc2cc(C)on2)cc1 — inhibition (absorbance; 300 µg/mL): 40.5%
CC1(C)CC[C@]2(C(=O)O)CC[C@]3(C)C(=CC[C@@H]4[C@@]5(C)CC[C@H](O)C(C)(C)[C@@H]5CC[C@]43C)[C@@H]2C1 — inhibition (100 µg/mL): 95.6%
COc1cc(C=CC(=O)CC(c2ccc([N+](=O)[O-])cc2)n2ccnc2)ccc1O (stereo not drawn) — inhibition (25 µg/mL): 50.7%
CCN(O)N=Nc1ccc(S(=O)(=O)Nc2nccs2)cc1 — inhibition (absorbance; 240 µg/mL): 25.2%
Cc1ccc(C(C)C)cc1NC(=O)COC(=O)c1ccc(O)c(O)c1 — inhibition (100 µg/mL): 91.8%
Oc1ccc(Br)cc1C=NCCN1CCOCC1 — inhibition (absorbance; 160 µM): 36.5%
Cc1ccc(C(C)C)cc1NC(=O)COC(=O)/C=C/c1ccccc1O — inhibition (100 µg/mL): 1.15%
COc1cc(C=CC(=O)CC(c2ccc(N(C)C)cc2)n2ccnc2)ccc1O (stereo not drawn) — inhibition (100 µg/mL): 73.5%
CCN(O)N=Nc1ccc(S(=O)(=O)Nc2onc(C)c2C)cc1 — inhibition (absorbance; 60 µg/mL): 10.9%
Cc1ccc(C(C)C)cc1NC(=O)COC(=O)/C=C/c1ccccc1 — inhibition (100 µg/mL): 1.39%
